One experiment has as its system Candida albicans. Description: Antifungal activity against Candida albicans CA98001. In kind it is functional. A digest of the protocol: (§1)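 Growth-inhibition screen against the named strain, following a previously published protocol. The read-out is MIC80, reported in ng mL⁻¹. Fluconazole and itraconazole served as positive controls.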
The test system of the next experiment is Aspergillus fumigatus. Description: Antifungal activity against Aspergillus fumigatus AF98003. In kind it is functional. A digest of the protocol:
as §1

Values after ≈ are worked out from the molar mass of the structure shown.

Usually MIC80 stands for the lowest concentration that inhibits either 80% of growth or 80% of the strains tested, depending on the study. High values mean lower susceptibility, low ones higher susceptibility.

Turning to `OC(Cn1cncn1)(Cn1cncn1)c1ccc(F)cc1F` [FLUCONAZOLE], in the experiment with Candida albicans, the MIC80 stood at 0.19 µg/mL (≈ 0.62 µM).
`CN(Cc1ccc([N+](=O)[O-])cc1)CC(O)(Cn1cncn1)c1ccc(Cl)cc1Cl` (stereo not drawn): the MIC80 against Candida albicans was found to be 0.0006 µg/mL (≈ 0.00138 µM); against Aspergillus fumigatus, 1.96 µg/mL (≈ 4.49 µM).
Compound `CCC(C)n1ncn(-c2ccc(N3CCN(c4ccc(OC[C@H]5CO[C@](Cn6cncn6)(c6ccc(Cl)cc6Cl)O5)cc4)CC3)cc2)c1=O` (stereo partly drawn) [ITRACONAZOLE] gave an MIC80 against Aspergillus fumigatus of 0.42 µg/mL (≈ 0.595 µM).
Turning to `O=[N+]([O-])c1ccc(CNCC(O)(Cn2cncn2)c2ccc(Cl)cc2Cl)cc1` (stereo not drawn), the MIC80 was 0.006 µg/mL (≈ 0.0142 µM) against Candida albicans and 27 µg/mL (≈ 64 µM) with Aspergillus fumigatus.
As for `CN(Cc1ccc(N)cc1)CC(O)(Cn1cncn1)c1ccc(Cl)cc1Cl` (stereo not drawn), the MIC80 stood at 0.029 µg/mL (≈ 0.0714 µM) against Candida albicans and 2.32 µg/mL (≈ 5.71 µM) against Aspergillus fumigatus.
In the same order, the values of `N#Cc1ccc(CNCC(O)(Cn2cncn2)c2ccc(Cl)cc2Cl)cc1` (stereo not drawn) are 0.0028 µg/mL (≈ 0.00696 µM) and 4.02 µg/mL (≈ 9.99 µM).
For `CN(Cc1ccc(C(F)(F)F)cc1)CC(O)(Cn1cncn1)c1ccc(Cl)cc1Cl` (stereo not drawn), the MIC80 against Candida albicans worked out at 0.03 µg/mL (≈ 0.0653 µM); with Aspergillus fumigatus, 21.1 µg/mL (≈ 46 µM).
In the same order, the values of `CN(Cc1ccc(C#N)cc1)CC(O)(Cn1cncn1)c1ccc(Cl)cc1Cl` (stereo not drawn) are 0.00037 µg/mL (≈ 0.000889 µM) and 2.41 µg/mL (≈ 5.79 µM).
In the case of `Nc1ccc(CNCC(O)(Cn2cncn2)c2ccc(Cl)cc2Cl)cc1` (stereo not drawn), the MIC80 in the experiment with Candida albicans came out at 18.8 µg/mL (≈ 48 µM); against Aspergillus fumigatus, 3.06 µg/mL (≈ 7.8 µM).
As for `OC(CNCc1ccc(C(F)(F)F)cc1)(Cn1cncn1)c1ccc(Cl)cc1Cl` (stereo not drawn), the MIC80 in the experiment with Candida albicans turned out to be 0.024 µg/mL (≈ 0.0539 µM); with Aspergillus fumigatus it was 24 µg/mL (≈ 54 µM).

Source of the values: ChEMBL document CHEMBL1141540, “Design, synthesis, and evaluation of 1-(N-benzylamino)-2-phenyl-3-(1H-1,2,4-triazol-1-yl)propan-2-ols as antifungal agents” (2008).
